Compound activity (PubChem)
Most compounds without a hit are left out; they make up all but 1.9% or so of the library.
PLC-beta3 inh: blocks human PLC-beta3 enzyme activity. AID 720704. inhibition, % at 12.2 µM. actives 0.18% (n = 370,000). Purified PLC-beta3, fluorogenic substrate, fluorescence. Q01970
PLC-gamma1 inh: PLC-gamma1 (human) inhibition, primary screen; P19174; purified PLC-gamma1, fluorogenic substrate, fluorescence; inhibition, % at 12.2 µM; actives 0.84% (n = 370,000); AID 720700; in the data active = inhibition above about 9.5%
Tb MetRS inh: blocks T. brucei methionyl-tRNA synthetase activity. AID 624268. actives 0.4% (n = 360,000). inhibition, % at 11.9 µM. purified T. brucei MetRS, ATP depletion, Kinase-Glo luminescence;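 active = inhibition above a per-plate cutoff of the control wells' mean inhibition plus 3 SD, cut at about 5.5% in these data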
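Material – parasite MetRS enzyme · Medium – HEPES-MgCl2-KCl buffer plus DTT, spermine, BSA, pyrophosphatase · Reagent – ATP, methionine and E. coli bulk tRNA substrates · Times – 15 min enzyme-compound preincubation, 2 h reaction, 10 min detection, 25 °C · Measured by – luminescence of leftover ATP · Evaluation – percent inhibition relative to median high and low control wells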
DAGLB inh: diacylglycerol lipase beta (human) inhibition; Q8NCG7; HEK293T DAGLB membrane lysate, EnzChek fluorogenic substrate; inhibition, % at 5.17 µM; actives 0.059% (n = 340,000); AID 504411; in the data active = inhibition above about 34%
HGIII-sPLA2 inh: Blocks human group III sPLA2 activity; Q9NZ20; QFRET BODIPY PC-A2 liposome hydrolysis, fluorescence; inhibition, % at 12.2 µM; actives 0.56% (n = 370,000); AID 743126;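 active = inhibition above mean plus 3 SD of compounds lying within the high and low control bounds, cut at about 19% in these data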
PLCg1 ctr: counter-screen for PLC-beta3 inhibitors: inhibitors of human PLC-gamma1 | inhibition, % at 12.3 µM | shares compounds with PLC-gamma1 inh | purified PLC-gamma1, fluorogenic substrate, fluorescence | actives 3.1% (n = 3,300); in the data active = inhibition above about 9.5%
PLCb3 confirm: confirmation of human PLC-beta3 inhibitors. actives 1% (n = 3,300). purified PLC-beta3, fluorogenic substrate fluorescence. shares compounds with PLC-gamma1 inh. inhibition, % at 12.3 µM. AID 743261
Of the large screens only hits and unclear results are named; the others gave an inactive call (follow-up assays come after a bar, where shown). Rule as the data show it, unless noted: active = inhibition above about 11%; inactive = the rest.

NC(=O)c1ccc(NC(=O)CN2C(=O)NC(c3ccccc3)(c3ccccc3)C2=O)cc1	PLC-gamma1 inh 10.5 | PLCg1 ctr inactive | PLCb3 confirm inactive
CCOc1cc(/C=C2/C(=O)N(c3ccccc3)N=C2C)ccc1OC(=O)c1ccco1	PLC-gamma1 inh 10.1 | PLCg1 ctr inactive | PLCb3 confirm inactive
COc1ccc(-c2cc(C(=O)NN=Cc3ccccc3F)[nH]n2)cc1	none (no result: Tb MetRS inh, DAGLB inh)
C=CCNC(=S)NNC(=O)c1ccccc1	none
Fc1ccccc1COc1ccc(Br)cc1CNCC1CCCO1 (stereo not given)	none
Cc1cccc(NC(=S)N2CCC(N(C)CC3CCCO3)CC2)c1 (stereo not given)	PLC-gamma1 inh 9.7 | PLCg1 ctr inactive | PLCb3 confirm inactive
CCOc1ccc(NC(=S)Nc2ccc(OC)cc2)cc1	none
COc1ccc(N=C2SC(CC(=O)Nc3ccccc3F)C(=O)N2Cc2ccco2)cc1 (stereo not given)	none
CC(C)NC(=O)C1CCN(c2cncnc2)CC1	none (no result: Tb MetRS inh, DAGLB inh)
Cc1cccc(C)c1-n1ncc(C(=O)NC2CCCC2)c1C1CCNCC1	PLC-gamma1 inh 15 | PLCg1 ctr inactive | PLCb3 confirm inactive
CCN(CC)c1ccc(-c2sc(Nc3ccccc3)n[n+]2-c2ccc(F)cc2)cc1	none
O=CN1CCN(C(=O)C2CCN(c3ncnc4c3sc3cccc(F)c34)CC2)CC1	none (no result: Tb MetRS inh, DAGLB inh)
COc1ccc(NC(=O)NCCc2c[nH]c3ccccc23)c(OC)c1	none
CCOC(=O)N1CCN(S(=O)(=O)N2CCCC(C(=O)NCCc3ccc(OCC)c(OCC)c3)C2)CC1 (stereo not given)	PLC-gamma1 inh 12 | PLCg1 ctr inactive | PLCb3 confirm inactive
CCC[C@H]1[C@@H](OC(=O)NCc2cccc(Cl)c2)CC[C@@]23CCCN2C(=O)CCC[C@@H]13	none (no result: Tb MetRS inh, DAGLB inh)
O=C(NC1CCC1)c1ccc(C#CC2CC2)c[n+]1[O-]	none (no result: Tb MetRS inh, DAGLB inh)
Cc1cc(C(=O)N/N=C/c2ccc(O)c([N+](=O)[O-])c2)n[nH]1	PLC-gamma1 inh 10.4 | PLCg1 ctr inactive | PLCb3 confirm inactive
COc1ccc(Cl)cc1C(=O)NCc1ccco1	PLC-gamma1 inh 13 | PLCg1 ctr inactive | PLCb3 confirm inactive
COC(=O)[C@H]1C[C@@]2(C)c3ccccc3N(C(=O)OC(C)(C)C)[C@H]2N1C(=O)OC(C)(C)C	none (no result: Tb MetRS inh, DAGLB inh)
Cc1ccc(-n2c(SCC(=O)Nc3ccc4c(c3)OCCO4)nnc2-c2ccccn2)cc1	none (no result: Tb MetRS inh, DAGLB inh)
C=CCn1c(Cc2ccccc2)n[nH]c1=S	none
COCCCNCC1C(Oc2ccc(Cl)cc2)C(=O)N1c1ccccc1C (stereo not given)	PLC-gamma1 inh 9.9 | PLCg1 ctr inactive | PLCb3 confirm inactive
COc1ccc(NC(=O)CSc2nnc(-c3ccccc3)n2Cc2ccco2)c(OC)c1	PLC-beta3 inh 11.1 | PLCg1 ctr inactive | PLCb3 confirm inactive
COc1ccc(CNS(=O)(=O)CC2NCc3ccc(C)cc32)cc1 (stereo not given)	none (no result: Tb MetRS inh, DAGLB inh)
CCCCSc1nnc([C@@H](NC(=O)OC(C)(C)C)C(C)C)o1	none
COC(=O)CCCCCCCCC(O)CN1CCCCC1 (stereo not given)	PLC-beta3 inh 12.4 | PLCg1 ctr inactive | PLCb3 confirm inactive
COc1ccc(N2CCN(C(=O)CCc3ccc(S(=O)(=O)NCC(C)C)cc3)CC2)cc1	PLC-gamma1 inh 9.6 | PLCg1 ctr inactive | PLCb3 confirm inactive
CC(C)c1ccc(NC(=S)NNC(=O)c2cccnc2)cc1	none
COC(=O)[C@@]12CCCCC3=C1N(CCC3)C(=O)[C@H]2CC(=O)NCc1ccc(OC)c(OC)c1	none (no result: Tb MetRS inh, DAGLB inh)
CCc1ccc(C(=O)NNc2cc(Cl)ccc2Cl)cc1	PLC-gamma1 inh 10.0 | PLCg1 ctr inactive | PLCb3 confirm inactive
O=C(Nc1cccc(OC(F)(F)F)c1)C1Cc2c(-c3cccc(F)c3)ccnc2O1 (stereo not given)	PLC-gamma1 inh 12.5 (no result: DAGLB inh) | PLCg1 ctr inactive | PLCb3 confirm inactive
COc1ccc(N=C2SC(CC(=O)Nc3ccccc3)C(=O)N2Cc2ccco2)cc1 (stereo not given)	PLC-beta3 inh 11 | PLCg1 ctr inactive | PLCb3 confirm inactive
Cc1cc2c(c(=O)n1Cc1ccc3c(c1)OCO3)C(c1cccnc1)C(C#N)=C(N)O2 (stereo not given)	none
CCCCCCSc1ccc([C@H]2N[C@@](CC(C)C)(C(=O)OC)[C@H]3C(=O)N(CC)C(=O)[C@@H]23)cc1	PLC-gamma1 inh 15.5 | PLCg1 ctr inactive | PLCb3 confirm inactive
O=C(Cn1nc(CNc2ccc(Br)cc2)[n+]2c1CCCCC2)c1ccc([N+](=O)[O-])cc1	PLC-gamma1 inh 9.8 | PLCg1 ctr inactive | PLCb3 confirm inactive
CC1(C)Oc2ccc(C(=O)NCCCN3CCCC3)cc2NC1=O	none (no result: Tb MetRS inh, DAGLB inh)
C=CCC[C@@H](Cc1ccc(F)cc1)C(=O)OC[C@@H](Cc1c[nH]c2ccccc12)NC(=O)[C@H](CC=C)CC(=O)NCCO	PLC-beta3 inh 11 | PLCg1 ctr inactive | PLCb3 confirm inactive
CCC(C)[C@H](NC(=O)[C@@H]1Cc2ccccc2CN1)C(=O)NCc1ccc(OC)cc1 (stereo not given in full)	none
NC(Cc1ccc(C(F)(F)F)cc1)c1csc(NC(=O)Nc2ccccc2Cl)n1 (stereo not given)	none (no result: DAGLB inh)
CC1CCN(C(=O)CN2C(=O)NC(c3ccccc3)(c3ccccc3)C2=O)CC1	PLC-gamma1 inh 12.9 | PLCg1 ctr inactive | PLCb3 confirm inactive
NCCCC[C@@H](C(=O)N1CCNCC1)n1cc([C@@H](N)CO)nn1	PLC-beta3 inh 11.7 | PLCg1 ctr inactive | PLCb3 confirm inactive
Cc1cc(OCc2nc(N)nc(N)c2-c2ccc(Cl)c(Cl)c2)ccc1[N+](=O)[O-]	PLC-gamma1 inh 13 | PLCg1 ctr inactive | PLCb3 confirm inactive
O=C(CCSc1ccccc1Cl)Nc1cccc([N+](=O)[O-])c1	PLC-gamma1 inh 11.0 | PLCg1 ctr inactive | PLCb3 confirm inactive
COC(=O)[C@@H](Cc1ccccc1)N[C@H](/C=C/c1ccccc1)[C@@H](O)Cc1ccccc1	none (no result: Tb MetRS inh, DAGLB inh)
CN(C)c1cccc(-c2ccnc(N3CCC(C(N)=O)CC3)n2)c1	none (no result: Tb MetRS inh, DAGLB inh)
O=C(CC1SC(=Nc2ccccc2)N(CCc2c[nH]c3ccccc23)C1=O)Nc1ccccc1F (stereo not given)	PLC-beta3 inh 13 | PLCg1 ctr inactive | PLCb3 confirm inactive
C[C@H]1[C@@H](N)CC[C@@]23CCCN2C(=O)CCC[C@@H]13	none (no result: Tb MetRS inh, DAGLB inh)
O=S(=O)(Cc1ccc(Cl)cc1)N1CCCCCC1	none
O=S(=O)(O)c1ccc(N=NNc2ccc(Br)cc2)cc1	PLC-gamma1 inh 9.8 | PLCg1 ctr inactive | PLCb3 confirm inactive
COc1ccc(N2C(=O)C(Cl)=C(Nc3ccccc3OC)C2=O)cc1	PLC-beta3 inh 13.3, PLC-gamma1 inh 9.5 | PLCg1 ctr inactive | PLCb3 confirm inactive
